Out of some 360,000 compounds screened, about 890 (0.25%) were called active. The list comes from a sample in which actives are over-represented; it also holds similar structures and randomly drawn compounds. A number with no mark means an inactive call.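 How the source made its calls: active means inhibition at 20 µM, scaled per plate between control wells, above about 37% (limit read from the data); inactive means the rest.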

Chain of Tyrosine-protein phosphatase non-receptor type 5 (Homo sapiens) (P54829 whole entry, looked up): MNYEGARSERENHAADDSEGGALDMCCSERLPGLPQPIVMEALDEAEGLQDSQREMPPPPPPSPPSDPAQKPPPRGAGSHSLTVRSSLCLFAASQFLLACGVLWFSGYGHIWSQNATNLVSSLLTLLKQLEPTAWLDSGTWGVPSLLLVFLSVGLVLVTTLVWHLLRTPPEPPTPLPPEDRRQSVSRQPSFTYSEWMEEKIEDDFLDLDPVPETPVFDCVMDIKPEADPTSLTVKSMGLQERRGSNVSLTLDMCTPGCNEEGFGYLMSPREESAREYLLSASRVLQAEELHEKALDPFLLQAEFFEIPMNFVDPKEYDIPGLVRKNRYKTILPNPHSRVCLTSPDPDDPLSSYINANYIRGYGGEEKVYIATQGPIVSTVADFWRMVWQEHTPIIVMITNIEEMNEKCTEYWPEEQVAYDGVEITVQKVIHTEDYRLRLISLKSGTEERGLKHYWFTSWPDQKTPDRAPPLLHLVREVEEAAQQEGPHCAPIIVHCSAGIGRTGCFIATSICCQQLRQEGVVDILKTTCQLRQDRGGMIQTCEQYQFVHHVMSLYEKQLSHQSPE

In the assay the target is Tyrosine-protein phosphatase non-receptor type 5 (Homo sapiens) (UniProt P54829). Kind of assay: inhibition of human PTPN5 enzyme activity – biochemical, fluorescence intensity, uHTS, primary screen (AID 588621).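 Further: 0% = DMSO with enzyme and substrate and 100% = substrate only without enzyme.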 Particulars: recombinant STEP, OMFP fluorogenic substrate, at 20 µM, hits give high values. In outline:
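Material: STEP (striatal-enriched tyrosine phosphatase) enzyme, cell-free; Compound dosing: 20 µM single dose in 1% DMSO; Technique: fluorescence read at 480 nm ex / 540 nm em; Times: reaction 20 min, ambient temperature; Medium: 50 mM Bis-Tris pH 6.0 with 2.5 mM DTT and 0.005% Tween 20; Also added: OMFP at 25 µM.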
Usually inhibition stands for the drop in the measured response relative to a control, in per cent. With `O=C1OCCC1=COCCCCOC=C1CCOC1=O`, the inhibition is 0.1%.
The same measure for `CCCCNC1(C#N)CCN(Cc2ccccc2)CC1`: -2.5%.
For `C=CC1=C(C(=O)O)N2C(=O)[C@@H](NC(=O)/C(=N\OCC(=O)O)c3csc(N)n3)[C@H]2SC1` the value was 85.4% (active); for `C=CCn1c(=S)[nH]c2scc(-c3ccco3)c2c1=O`, 13.1%.
Regarding `Cc1ccn2c(=O)nc(SCC(=O)NCc3ccc(F)cc3)nc2c1`, the inhibition is 0.1%.
Turning to `O=c1nc(N2CCOCC2)nc2n1CCO2`, the inhibition was 4.3%.
For `CCc1c(Nc2ccccc2Cl)nc(N)[nH]c1=O` the value was -2.5%; for `N#Cc1c(-c2cccs2)nc(SCC(=O)c2ccc(Br)cc2)[nH]c1=O`, 78.8% (active).
`S=C(NCCCc1ccccc1)Nc1ccc(Br)cc1`: the inhibition was 1.3%.
As to `Cc1cccc(-n2c(N)c(C(=O)N3CCN(C)CC3)sc2=S)c1`, the inhibition was 90.4% (active).
For `CCCCNC(=O)c1c[nH]c2ccc(S(=O)(=O)Nc3ccc(OCC)cc3)cc2c1=O` the value was 4.4%; for `CN(C(=O)CSc1nnc(N)s1)c1c(N)n(Cc2ccccc2)c(=O)[nH]c1=O`, 2%; for `COc1ccc(C2=NOC(Cn3nc(C(=O)NCc4ccc5c(c4)OCO5)cc3-c3ccccc3)C2)cc1` (stereo not given), 0.9%.
As for `COC(=O)c1cc2occc2n1Cc1nc(-c2ccccc2C)oc1C`, the inhibition is -0.6%.
The same measure for `Cc1ccc(C(=O)N(CC(=O)NC2CCCC2)c2ccc(F)cc2)s1`: -0.9%.
The same measure for `O=S(=O)(NCC1CN(S(=O)(=O)c2ccc3c(c2)OCCO3)C1)c1c(F)cccc1F`: -0.5%.
For `C[C@H]1CN([C@@H](C)CO)C(=O)Cc2cc(NS(C)(=O)=O)ccc2O[C@@H]1CN(C)CC1CC1` the value was 1.2%.
Turning to `CC1=C(C(=O)N2CCOCC2)CC(CC(=O)NCCCN(C)C)C(=O)N1Cc1ccc(C(C)(C)C)cc1` (stereo not given), the inhibition was -2.8%.
For `Cc1ccccc1C#CC1=CC(=O)CC(C)(C)C1` the value was 0.4%; for `Cc1ccc(NC(=O)COc2ccc(/C=N\NC(=O)c3cccnc3)cc2)cc1C`, 93% (active).
Take `O=c1ccc2c(-c3ccccc3S(=O)(=O)O)c3ccc(O)c(O)c3oc-2c1O`: the inhibition was 96.8% (active).
The same measure for `CCOc1ccc(C(=O)NCC(=O)N2CCN(c3ccc(C(F)(F)F)cn3)CC2)cc1`: -0.1%.
For the compound `O=C(CSc1nnc(COc2ccc(Cl)cc2)n1Cc1ccco1)N1CCNC1=O`, the inhibition was -4.2%.
On to `CCCc1nc(-c2cc3cc(C)ccc3[nH]c2=O)no1`, for which the inhibition was 3.2%.
For `O=C(Nc1cccnc1)c1cc2cc(Br)ccc2oc1=O` the value was 86.4% (active); for `CCN1CCc2nc(NC(=O)c3cc(F)c(F)cc3Cl)sc2C1`, -1.5%; for `CSc1ccc(C#N)cc1NC(=O)c1ccc(Cl)cc1`, -9.6%.
Turning to `Cc1cc(OC(=O)c2ccccc2)c([N+](=O)[O-])c(=O)[nH]1`, the inhibition is -3.5%.
Consider `CCOC(=O)C1CCN(c2c(Nc3cc(C)cc(C)c3)c(=O)c2=O)CC1`, for which the inhibition is -2.8%.
`O=C(Nc1ccc(N2CCCC2=O)cc1)c1cncc(Br)c1`: the inhibition is -0.3%.
For `Cc1cc(C)cc(C(=O)OCC(=O)NCCNC(=O)COC(=O)c2cc(C)cc(C)c2)c1` the value was 1%; for `Cc1ccccc1NC(=O)C(C)OC(=O)CCC(=O)N(CC(C)C)c1c(N)n(CC(C)C)c(=O)[nH]c1=O` (stereo not given), -1.1%.
As to `O=C(NCc1ccco1)C1CCCN(S(=O)(=O)c2cnc[nH]2)C1` (stereo not given), the inhibition was -0.7%.
As to `CCO[C@H]1OC(C(=O)N2CCCCCCC2)=C[C@@H](c2ccc(C(F)(F)F)cc2)[C@@H]1CCCO`, the inhibition is 0.1%.
Turning to `CCc1nc2oc3ccccc3c(=O)c2c(=O)n1Cc1ccc(OC)cc1`, the inhibition was 0.4%.
For `CCOc1ccc(C(CC(=O)O)n2cnnn2)cc1OC` (stereo not given) the value was -2.9%.
For `CCOC(=O)C1=C(O)/C(=C/c2ccc(OCC(=O)Nc3ccc(C)cc3)cc2)N=C1C` the value was 14.9%.
The same measure for `CC1C(=O)NC(=O)C1c1ccccc1` (stereo not given): -2%.
Turning to `CC(C)Cc1ccc(C(C)C(=N)N)cc1` (stereo not given), the inhibition is -2%.
For `O=C(c1c(F)cccc1Cl)N1CCN(c2ccccn2)CC1` the value was -1.8%.
For `COc1ccc(/C=N/NC(=O)Cn2cc(C(F)(F)F)ccc2=O)cc1` the value was -2.6%; for `CC(=NNC(=S)N1CCCCCC1)c1ccccn1`, 54.5% (active); for `OCc1n[nH]c(CO)n1`, -3.3%.
The same measure for `O=C(N/N=C/c1ccccc1O)/C(=C/c1ccccc1)CCO`: 0.4%; for `CCOc1cc(CO)ccc1OCC(=O)N1CCCCC1`: -1.4%.
For the compound `COc1ccc(Cc2cc(-c3ccc(F)cc3)n[nH]c2=O)cc1`, the inhibition is 1.1%.
The same measure for `COc1ccccc1NC(=O)C(C)OC(=O)CC1CCCC1` (stereo not given): -2.3%; for `COCCN(C(=S)Nc1ccccc1OC)C1CCN(C(C)C)CC1`: 44.6% (active); for `Nc1ccccc1/C=N\N=C/c1ccccc1N`: -2.4%.
The same measure for `CCc1cccc(C)c1N(C(=O)Cn1c(CO)nc2ccccc21)C(C)COC` (stereo not given): -4.3%.

For the origin of these results see PubChem BioAssay AID588621 (Sanford-Burnham Center for Chemical Genomics, 2011).
